Experimental data of several laboratories.
Protocols differ between the studies behind these lines.
IDE: Insulin-degrading enzyme (IDE, Homo sapiens, UniProt P14735)
Tumor necrosis factor receptor superfamily member 9: Tumor necrosis factor receptor superfamily member 9 (Homo sapiens, UniProt Q07011)

| Structure (SMILES) | target | observed | action | technique | notes | measurement | result |
| --- | --- | --- | --- | --- | --- | --- | --- |
| O=C(O)CN(CC(=O)N[C@H](CO)Cc1c[nH]cn1)Cc1ccccc1 | IDE | enzyme activity | inhibitor | fluorescence | – | IC50 | 4100 nM |
| COc1ccc(OC(=O)N(CC(=O)O)Cc2ccc(OCCc3nc(-c4ccccc4)oc3C)cc2)cc1 | Peroxisome proliferator-activated receptor alpha (PPARA, Homo sapiens, UniProt Q07869) | reporter gene | agonist | luciferase | – | EC50 | 6500 nM |
| CC(C)COC(=O)[C@H](Cc1cnc[nH]1)NC(=O)CN(CC(=O)O)Cc1ccccc1 | IDE | enzyme activity | inhibitor | fluorescence | – | IC50 | 600 nM |
| Cc1cnc(-c2ccc(-c3ccc(NC(=O)Nc4c(F)cc(F)cc4F)cc3F)c3c2C(=O)NC3)[nH]1 | Myosin-IIIa (MYO3A, Homo sapiens, UniProt Q8NEV4) | binding | – | competition with immobilised ligand | – | Kd | 13 nM |
| CN1CCN(c2ccc(Nc3ncc4cc(C#N)c(=O)n(C5CCCC5)c4n3)cc2)CC1 | Serine/threonine-protein kinase 4 (STK4, Homo sapiens, UniProt Q13043) | enzyme activity | inhibitor | – | – | IC50 | 7070 nM |
| COC(=O)[C@H](Cc1c[nH]cn1)NC(=O)CN(CC(=O)O)Cc1ccc(C)cc1 | IDE | enzyme activity | inhibitor | fluorescence | – | IC50 | 1700 nM |
| CNC(=O)c1cc2c(Oc3ccc(NC(=O)C4(C(=O)Nc5ccc(F)cc5)CC4)cc3)ccnc2cc1OC | Hepatocyte growth factor receptor (MET, Homo sapiens, UniProt P08581, Y1230D) | enzyme activity | inhibitor | radiometric | – | IC50 | 9 nM |
| CCCC[C@@H]1NC(=O)[C@H](Cc2ccc(O)cc2)NC(=O)[C@@H]2CCCN2C(=O)[C@H](CC(=O)O)NC(=O)[C@H](C)NC(=O)[C@H](Cc2ccccc2)NC(=O)[C@@H]2CSCCC(=O)N3CN(CN(C3)C(=O)CCSC[C@@H](C(=O)N[C@@H](C)C(N)=O)NC1=O)C(=O)CCSC[C@H](NC(C)=O)C(=O)N[C@@H](CC(C)(C)C)C(=O)N1CCC[C@H]1C(=O)N[C@@H](CCC(=O)O)C(=O)N[C@H](CCCCNC(=O)CCc1cn(CC(=O)N[C@H]3CSCCC(=O)N4CN5CN(C4)C(=O)CCSC[C@H](NC(=O)[C@@H](CC(=O)O)NC(=O)[C@H](Cc4cccc6ccccc46)NC(=O)[C@@H]4CCCN4C3=O)C(=O)N[C@@H](CCSC)C(=O)N[C@@H](CCCCNC(=N)N)C(=O)N[C@@H](CC(=O)O)C(=O)N[C@@H](Cc3c[nH]c4ccccc34)C(=O)N[C@@H](CO)C(=O)N[C@@H]([C@@H](C)O)C(=O)N3CCC[C@H]3C(=O)N3C[C@H](O)C[C@H]3C(=O)N[C@@H](Cc3c[nH]c4ccccc34)C(=O)N[C@H](C(N)=O)CSCCC5=O)nn1)C(=O)N1CCC[C@H]1C(=O)N[C@@H](Cc1ccc(O)cc1)C(=O)N2 | Tumor necrosis factor receptor superfamily member 9 | binding | – | SPR | – | Kd | 9 nM |
| c1cncc(-c2cccc(Nc3nccc(NC4CCCCC4)n3)c2)c1 | Macrophage colony-stimulating factor 1 receptor (CSF1R, Homo sapiens, UniProt P07333) | binding | – | competition with immobilised ligand | – | Kd | 590 nM |
| COC(=O)[C@H](Cc1c[nH]cn1)NC(=O)CN(CC(=O)O)Cc1ccc(F)cc1 | IDE | enzyme activity | inhibitor | fluorescence | – | IC50 | 2500 nM |
| CC#CC(=O)N1CC[C@@H](n2cc(-c3ccc(Oc4c(F)cccc4F)cc3)c3c(N)n[nH]c(=O)c32)C1 | Tyrosine-protein kinase JAK3 (JAK3, Homo sapiens, UniProt P52333) | binding | – | competition with immobilised ligand | – | Kd | > 3000 nM |
| COC(=O)[C@H](Cc1c[nH]cn1)NC(=O)CN(CCCCc1ccccc1)CC(=O)O | IDE | enzyme activity | inhibitor | fluorescence | – | IC50 | 600 nM |
| CCCC[C@@H]1NC(=O)[C@H](Cc2ccc(O)cc2)NC(=O)[C@@H]2CCCN2C(=O)[C@H](CC(=O)O)NC(=O)[C@H](C)NC(=O)[C@H](Cc2ccccc2)NC(=O)[C@@H]2CSCCC(=O)N3CN(CN(C3)C(=O)CCSC[C@@H](C(=O)N[C@@H](CNC(=O)CCc3cn(CCOCCOCCOCCOCCOCCOCCOCCOCCOCCOCCOCCOCCC(=O)NCCC(=O)N(C)CC(=O)N(C)CC(=O)N(C)CC(=O)N(C)CC(=O)N(C)CC(=O)N(C)CC(=O)N(C)CC(=O)N(C)CC(=O)N(C)CC(=O)N(C)CC(=O)NCCCC[C@@H]4NC(=O)[C@H](Cc5cccc6ccccc56)NC(=O)[C@@H]5CCCN5C(=O)[C@@H](NC(C)=O)CSCCC(=O)N5CN6CN(C5)C(=O)CCSC[C@H](NC4=O)C(=O)N[C@@H](CCSC)C(=O)N[C@@H](CCCCNC(=N)N)C(=O)N[C@@H](CC(=O)O)C(=O)N[C@@H](Cc4c[nH]c5ccccc45)C(=O)N[C@@H](CO)C(=O)N[C@@H]([C@@H](C)O)C(=O)N4CCC[C@H]4C(=O)N4C[C@H](O)C[C@H]4C(=O)N[C@@H](Cc4c[nH]c5ccccc45)C(=O)N[C@H](C(N)=O)CSCCC6=O)nn3)C(N)=O)NC1=O)C(=O)CCSC[C@H](NC(C)=O)C(=O)N[C@@H](CC(C)(C)C)C(=O)N1CCC[C@H]1C(=O)N[C@@H](CCC(=O)O)C(=O)N[C@H](C)C(=O)N1CCC[C@H]1C(=O)N[C@@H](Cc1ccc(O)cc1)C(=O)N2 | Tumor necrosis factor receptor superfamily member 9 | binding | – | SPR | – | Kd | 5.1 nM |
| Cc1cc2nc3c(=O)[nH]c(=O)nc-3n(C[C@H](O)[C@H](O)[C@H](O)COP(=O)(O)OP(=O)(O)OC[C@H]3O[C@@H](n4cnc5c(N)ncnc54)[C@H](O)[C@@H]3O)c2cc1C | Heat shock protein beta-1 (HSPB1, Homo sapiens, UniProt P04792) | binding | – | – | lysate | Kd | 159 nM |
| CCCC[C@@H]1NC(=O)[C@H](Cc2ccc(O)cc2)NC(=O)[C@@H]2CCCN2C(=O)[C@H](CC(=O)O)NC(=O)[C@H](C)NC(=O)[C@H](Cc2ccccc2)NC(=O)[C@@H]2CSCCC(=O)N3CN(CN(C3)C(=O)CCSC[C@@H](C(=O)N[C@@H](C)C(N)=O)NC1=O)C(=O)CCSC[C@H](NC(C)=O)C(=O)N[C@@H](CC(C)(C)C)C(=O)N1CCC[C@H]1C(=O)N[C@@H](CCCCNC(=O)CCc1cn(CC(=O)N[C@H]3CSCCC(=O)N4CN5CN(C4)C(=O)CCSC[C@H](NC(=O)[C@@H](CC(=O)O)NC(=O)[C@H](Cc4cccc6ccccc46)NC(=O)[C@@H]4CCCN4C3=O)C(=O)N[C@@H](CCSC)C(=O)N[C@@H](CCCCNC(=N)N)C(=O)N[C@@H](CC(=O)O)C(=O)N[C@@H](Cc3c[nH]c4ccccc34)C(=O)N[C@@H](CO)C(=O)N[C@@H]([C@@H](C)O)C(=O)N3CCC[C@H]3C(=O)N3C[C@H](O)C[C@H]3C(=O)N[C@@H](Cc3c[nH]c4ccccc34)C(=O)N[C@H](C(N)=O)CSCCC5=O)nn1)C(=O)N[C@H](C)C(=O)N1CCC[C@H]1C(=O)N[C@@H](Cc1ccc(O)cc1)C(=O)N2 | Tumor necrosis factor receptor superfamily member 9 | binding | – | SPR | – | Kd | 12 nM |
| CC(C)C[C@H](NC(=O)[C@H](Cc1ccccc1)NC(=O)[C@H](Cc1ccc(O)cc1)NC(=O)CNC(=O)[C@H](CCCNC(=N)N)NC(=O)[C@H](CO)NC(=O)[C@H](CCC(N)=O)NC(=O)[C@H](CO)NC(=O)[C@H](C)NC(=O)[C@H](Cc1ccccc1)NC(=O)[C@@H]1CCCN1C(=O)[C@H](CO)NC(=O)[C@H](CCC(N)=O)NC(=O)[C@H](Cc1ccccc1)NC(=O)[C@H](CCC(=O)O)NC(=O)[C@H](CCC(=O)O)NC(=O)[C@H](CC(=O)O)NC(=O)[C@@H](NC(=O)[C@H](CCCNC(=N)N)NC(=O)[C@@H](N)Cc1ccccc1)C(C)C)C(=O)N[C@@H](Cc1ccccc1)C(=O)N[C@@H](CCCNC(=N)N)C(=O)N1CCC[C@H]1C(=O)N[C@@H](CCCNC(=N)N)C(=O)N[C@@H](CC(N)=O)C(N)=O | Neuromedin-U receptor 2 (NMUR2, Homo sapiens, UniProt Q9GZQ4) | inositol phosphate | agonist | TR-FRET | – | EC50 | 0.17 nM |
